In ChEMBL document CHEMBL1125728, “Dopamine autoreceptor agonists as potential antipsychotics. 2. (Aminoalkoxy)-4H-1-benzopyran-4-ones” (J Med Chem, 1991):
The source made the active and inactive calls. The calls are words filed in the database; no cut-off is given here.

What was measured:
Rattus norvegicus [1] = assay: Compound tested for % reversal of DOPA accumulation at an intraperitoneal dose of 30 mg/kg.; type: functional
In short: (§1)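 Rats dosed 1 h before sacrifice, with GBL (750 mg/kg ip) at 30 min and NSD 1015 (100 mg/kg ip) at 25 min before sacrifice. Striatal DOPA measured by HPLC with electrochemical detection. Value is percent reversal of the GBL-induced DOPA rise.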

Rattus norvegicus [2] = assay: Inhibition of rat locomotor activity after being administered perorally.; type: functional; conditions: po
In short: (§2)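 Inhibition of exploratory locomotor activity, scored together with motor coordination (ataxia). ED50 generated from four to five doses, with 5–12 animals per dose.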

Mus musculus [3] = assay: Inhibition of mouse intraperitoneally.; type: functional; conditions: ip; in short: as §2
Dopamine receptor = assay: Compound was tested for inhibitory binding activity against Dopamine receptor in rat striatal membranes using [3H]HAL as the radioligand.; type: cell membranes, Striatum, Membrane
In short: (§3)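 [3H]Haloperidol displacement from rat striatal DA receptors, run in duplicate. IC50 obtained by nonlinear regression from four to five concentrations.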

Rattus norvegicus [4] = assay: Compound tested for % inhibition of DA neuronal firing at an intraperitoneal dose of 2.5 mg/kg.; type: functional; conditions: ip
[5] = molecular target: Dopamine receptor (Rattus norvegicus) (UniProt P25115+P19020+P30729+P18901+P61169); assay: Inhibitory binding activity against dopamine receptor in rat striatal membranes using [3H]HAL as the radioligand.; type: cell membranes; set-up: concentration or dose not given beside the values; conditions: Striatum; Membrane; concentration not given here; in short: as §3
Rattus norvegicus [6] = assay: Compound tested for % reversal of DOPA accumulation at an intraperitoneal dose of 30 mg/kg; Inactive; type: functional, organism-based; set-up: dose 30 mg/kg; in short: as §1
Rattus norvegicus [7] = assay: Compound tested for % reversal of DOPA accumulation at an intraperitoneal dose of 30 mg/kg. Negative value in parenthesis indicates further % increase in DOPA levels over GBL-induced increase.; type: functional; in short: as §1
Rattus norvegicus [8] = assay: Effect on DOPA accumulation level at an intraperitoneal dose of 30 mg/kg in rat.; type: functional
Rattus norvegicus [9] = assay: Percentage of rats showing signs of stereotyped behavior at 30 mg/kg peroral dose and animals observed for 60 min postdose.; type: functional; conditions: route oral
Rattus norvegicus [10] = assay: Percentage of rats showing signs of stereotyped behavior at 15 mg/kg peroral dose and followed 1 hr later by 10 mg/kg sc of SKF-38393 and animals observed for 60 min postdose before being; type: functional
In short: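 Part 2: oral dose given to naive rats, six per dose, followed 1 h later by SKF 38393 (10 mg/kg sc). Stereotypy (repetitive rearing, head-swaying, sniffing, licking, gnawing lasting ≥5 s) rated over 60 min. Reported as percent of rats affected.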

Rattus norvegicus [11] = assay: Compound was tested for inhibition of […] locomotor activity after being administered perorally.; type: functional; conditions: po
In short: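 Mice dosed orally and scored for inhibition of exploratory locomotor activity, with motor coordination (ataxia) also checked. ED50 generated from four to five doses using 5–12 animals per dose.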

Rattus norvegicus [12] = assay: Compound tested for its effective dose to inhibit rat locomotor activity after sc administration of the compound.; type: functional
In short: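 Rats dosed sc, with locomotor activity recorded for 30 min immediately after dosing. ED50 generated from four to five doses using 5–12 animals per dose, reported with ±95% confidence limits.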

Rattus norvegicus [13] = assay: Percentage of rats showing signs of stereotyped behavior at 30 mg/kg peroral dose and followed 1 hr later by 10 mg/kg sc of SKF-38393 and animals observed for 60 min postdose before being; type: functional
In short: (§4)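 Naive rats, six per dose, received compound, then SKF 38393 (10 mg/kg sc) 1 h later. They were rated for repetitive rearing, head-swaying, sniffing, licking and gnawing of at least 5 s duration. Result given as the percentage of rats showing stereotypy.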

Rattus norvegicus [14] = assay: Compound tested for its effect on reversal of 6-OHDA induced depression in rats after sc administration.; type: functional
In short: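 Rats lesioned at least 1 month earlier with 6-OHDA (20 μg icv) plus pargyline (50 mg/kg ip) and desipramine (25 mg/kg ip), giving about 90% brain DA depletion. Drug given sc, then locomotor activity recorded for 30 min from dosing. ED200 estimated from three or four doses, six rats per dose.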

[15] = Compound tested for its liability for extrapyramidal side effects (EPS) in terms of no. of animals showing signs of EPS/no. of animals tested upon peroral administration at a dose of 2.5 mg/Kg; 3/3; type: functional
[16] = Compound was tested for its inhibition of Sidman avoidance after peroral administration in Squirrel monkeys.; type: functional; conditions: po
In short: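 Sidman avoidance in mature squirrel monkeys, oral dosing. ED50 ± SEM generated from three doses, four animals per dose.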

Rattus norvegicus [17] = assay: Effect on DOPA accumulation level at an intraperitoneal dose of 0.5 mg/kg in rat; type: functional
Rattus norvegicus [18] = assay: Percentage of rats showing signs of stereotyped behavior at 0.3 mg/kg subcutaneous dose and animals observed for 60 min postdose.; type: functional
Mus musculus [19] = assay: Compound was tested for inhibition of mouse locomotor activity after being administered intraperitoneally.; conditions: ip
Rattus norvegicus [20] = assay: Percentage of rats showing signs of stereotyped behavior at 55 mg/kg peroral dose and followed 1 hr later by 10 mg/kg sc of SKF-38393 and animals observed for 60 min postdose before being; type: functional; in short: as §4
Rattus norvegicus [21] = assay: Percentage of rats showing signs of stereotyped behavior at 110 mg/kg peroral dose and animals observed for 60 min postdose.; type: functional; conditions: route oral
Rattus norvegicus [22] = assay: Percentage of rats showing signs of stereotyped behavior at 30 mg/kg subcutaneous dose and animals observed for 30 min postdose.; type: functional
Rattus norvegicus [23] = assay: Percentage of rats showing signs of stereotyped behavior at 30 mg/kg subcutaneous dose and followed 1 hr later by 10 mg/kg sc of SKF-38393 and animals observed for 30 min postdose before being; type: functional; in short: as §4

`O=c1ccoc2cc(OCCCN3CCc4[nH]c5ccc(F)cc5c4C3)ccc12` gave a Reversal (Rattus norvegicus [1]) of -44%, an ED50 (Rattus norvegicus [2]) of 5.5 mg/kg and an ED50 (Mus musculus [3]) of 7.5 mg/kg.

`O=c1ccoc2ccc(OCCCCN3CCN(c4ncccn4)CC3)cc12` showed an IC50 (Dopamine receptor) of 349 nM, an inhibition in vivo at 2.5 mg/kg (Rattus norvegicus [4]) of 100% and a Reversal (Rattus norvegicus [1]) of 100%. It also gave an ED50 (Rattus norvegicus [2]) of 8.2 mg/kg and an ED50 (Mus musculus [3]) of 3.6 mg/kg.

`O=c1ccoc2cc(OCCCN3CCN(c4ccc(Cl)c(Cl)c4)CC3)ccc12` showed an inhibition [5] of 23% and an ED50 (Mus musculus [3]) of 14 mg/kg.

In the case of `O=c1ccoc2cc(OCCCN3CCN(c4ccccc4)CC3)ccc12`, the inhibition in vivo at 2.5 mg/kg (Rattus norvegicus [4]) is reported as 68%, the Reversal (Rattus norvegicus [1]) is reported as 56% and the inhibition [5] is reported as 20%.

For `O=c1ccoc2cc(OCCCN3CCN(c4ccc(Cl)cc4)CC3)ccc12`, the “% reversal” value (Rattus norvegicus [6]) was “inactive” and the inhibition [5] was 10%.

In the case of `COc1ccccc1N1CCN(CCCOc2ccc3c(=O)ccoc3c2)CC1`, the inhibition [5] is reported as 48%.

`O=c1ccoc2cc(OCCCN3CCN(c4cccc(Cl)c4)CC3)ccc12` showed an inhibition [5] of 35% and a Reversal (Rattus norvegicus [7]) of -26%.

`O=C1CN(CCCOc2ccc3c(=O)ccoc3c2)CC(=O)N1c1ccccc1` showed an inhibition [5] of 0% and an ED50 (Mus musculus [3]) of over 30 mg/kg.

Compound `O=c1ccoc2cc(OCCCN3CCN(c4ccc(F)cc4)CC3)ccc12` has an inhibition [5] of 24%, a DOPA level (Rattus norvegicus [8]) of 1.36 µg/g and a Reversal (Rattus norvegicus [7]) of -42%.

For `O=c1ccoc2cccc(OCCCN3CCN(c4ccccc4)CC3)c12`, the “% reversal” value (Rattus norvegicus [6]) was “inactive”, the inhibition [5] was 9% and the ED50 (Rattus norvegicus [2]) was over 30 mg/kg.

For `O=c1ccoc2cc(OCCCN3CCN(c4ncccn4)CC3)ccc12`, the inhibition [5] was 0%, the ED50 (Rattus norvegicus [2]) was 15.6 mg/kg and the ED50 (Mus musculus [3]) was 12.4 mg/kg.

For `O=c1ccoc2ccc(OCCCCN3CCN(c4ccccc4)CC3)cc12`, the Animals (Rattus norvegicus [9]) was 0%, the inhibition in vivo at 2.5 mg/kg (Rattus norvegicus [4]) was 94% and the Reversal (Rattus norvegicus [1]) was 84%. The Animals (Rattus norvegicus [10]) was 0% and the inhibition [5] was 73%.

For `C1=C(c2ccccc2)CCN(CCCCc2c[nH]c3ccccc23)C1`, the Animals (Rattus norvegicus [9]) was 0%, the ED50 (Rattus norvegicus [11]) was 4.8 mg/kg and the ED50 (Rattus norvegicus [12]) was 4.69 mg/kg. It also gave an ED50 (Mus musculus [3]) of 0.1 mg/kg, an Animals (Rattus norvegicus [13]) of 0% and an ED200 (Rattus norvegicus [14]) of 0.29 mg/kg.

Compound `Cc1cccc(N2CCN(CCCOc3ccc4c(=O)ccoc4c3)CC2)c1C` has an inhibition [5] of 0%.

For `CSc1ccc2c(c1)N(CCC1CCCCN1C)c1ccccc1S2` (configuration not stated) [THIORIDAZINE], the EPS [15] was 3 and the ED50 [16] was 3.9 mg/kg.

For `Cc1cccc(N2CCN(CCCOc3ccc4c(=O)ccoc4c3)CC2)c1`, the “% reversal” value (Rattus norvegicus [6]) was “inactive” and the inhibition [5] was 38%.

For `Cc1ccccc1N1CCN(CCCOc2ccc3c(=O)ccoc3c2)CC1`, the “% reversal” value (Rattus norvegicus [6]) was “inactive”, the inhibition [5] was 29% and the ED50 (Rattus norvegicus [2]) was over 30 mg/kg.

For `O=c1ccoc2cc(OCCCN3CCN(c4ccccc4Cl)CC3)ccc12`, the inhibition [5] was 59%.

`O=c1ccoc2cc(OCCCCN3CCN(c4ccccc4)CC3)ccc12` showed a Reversal (Rattus norvegicus [1]) of 63% and an inhibition [5] of 74%.

For `Cc1ccc(N2CCN(CCCOc3ccc4c(=O)ccoc4c3)CC2)cc1`, the “% reversal” value (Rattus norvegicus [6]) was “inactive” and the inhibition [5] was 36%.

In the case of `O=c1ccoc2cc(OCCCN3CCc4ccccc4C3)ccc12`, the inhibition [5] is reported as 50% and the ED50 (Mus musculus [3]) is reported as 30 mg/kg.

In the case of `O=c1ccoc2cc(OCCCN3CCN(c4cnccn4)CC3)ccc12`, the inhibition [5] is reported as 17% and the ED50 (Mus musculus [3]) is reported as 26.3 mg/kg.

Compound `O=C(CCCN1CCC(O)(c2ccc(Cl)cc2)CC1)c1ccc(F)cc1` [HALOPERIDOL] has a DOPA level (Rattus norvegicus [17]) of 2.72 µg/g.

For `COc1ccc(N2CCN(CCCOc3ccc4c(=O)ccoc4c3)CC2)cc1`, the inhibition [5] was 25%.

`O=c1ccoc2cc(OCCCN3CCC=C(c4ccccc4)C3)ccc12` showed an IC50 (Dopamine receptor) of 243 nM and an ED50 (Mus musculus [3]) of 30.3 mg/kg.

`CN1CCc2cccc3c2[C@H]1Cc1ccc(O)c(O)c1-3` [APOMORPHINE] gave an Animals (Rattus norvegicus [18]) of 100%, an inhibition in vivo at 2.5 mg/kg (Rattus norvegicus [4]) of 100% and a Reversal (Rattus norvegicus [1]) of 104%. It also gave an ED50 (Rattus norvegicus [12]) of 0.03 mg/kg, an ED50 (Mus musculus [3]) of 6.4 mg/kg and an ED50 (Mus musculus [19]) of over 30 mg/kg. For the same compound, the ED200 (Rattus norvegicus [14]) was 0.005 mg/kg.

`Cc1ccc(N2CCN(CCCOc3ccc4c(=O)ccoc4c3)CC2)cc1C` showed a Reversal (Rattus norvegicus [1]) of -29% and an inhibition [5] of 41%.

In the case of `O=c1ccoc2cc(OCCCN3CC=C(c4ccccc4)CC3)ccc12`, the Animals (Rattus norvegicus [20]) is reported as 0%, the inhibition in vivo at 2.5 mg/kg (Rattus norvegicus [4]) is reported as 90% and the Reversal (Rattus norvegicus [1]) is reported as 54%. The ED50 (Rattus norvegicus [2]) was 5.5 mg/kg and the Animals (Rattus norvegicus [21]) was 0%.

Compound `O=c1ccoc2cc(OCCCN3CCN(c4cccc(O)c4)CC3)ccc12` has an inhibition [5] of 29%.

With `Nc1cccc(OCCCN2CCN(c3ccccc3)CC2)c1` the ED50 (Mus musculus [3]) was 1.3 mg/kg.

With `O=c1ccoc2cc(OCCCN3CCc4c(oc5ccccc45)C3)ccc12` the Reversal (Rattus norvegicus [1]) was 29%, the inhibition [5] was 8% and the ED50 (Rattus norvegicus [2]) was over 30 mg/kg. For the same compound, the ED50 (Mus musculus [3]) was 13.5 mg/kg.

`O=c1ccoc2cc(OCCCN3CCCN(c4ccccc4)CC3)ccc12` showed an IC50 (Dopamine receptor) of 884 nM and an ED50 (Mus musculus [3]) of over 30 mg/kg.

`CCN(CCCOc1ccc2c(=O)ccoc2c1)CCCc1ccccc1` gave an inhibition [5] of 26% and an ED50 (Mus musculus [3]) of over 30 mg/kg.

Compound `CCCN1CCCC(c2ccccc2)C1` (single isomer, unassigned; (+)) has an Animals (Rattus norvegicus [22]) of 16%, an Animals (Rattus norvegicus [23]) of 100% and an ED50 (Rattus norvegicus [12]) of 3 mg/kg. It also gave an ED200 (Rattus norvegicus [14]) of 0.48 mg/kg.

`O=c1ccoc2cc(OCCCN3CCC(c4ccccc4)CC3)ccc12` showed an inhibition [5] of 40%.

In the case of `O=c1ccoc2cc(OCCCN3CCN(Cc4ccccc4)CC3)ccc12`, the inhibition [5] is reported as 31% and the ED50 (Mus musculus [3]) is reported as over 30 mg/kg.
